ChEMBL document CHEMBL1153228, “Synthesis and in vivo evaluation of bicyclic gababutins” (Bioorg Med Chem Lett, 2010)
Calls of active or inactive are those of the source. No cut-off for these calls is given here.

Tests used:
[1] = target: Voltage-dependent calcium channel alpha2delta subunit (Sus scrofa, UniProt O77773); assay: Displacement of [3H]gabapentin from calcium channel alpha2delta in pig cerebral cortex membrane after 30 mins; assay type: cell membranes
[2] = Bioavailability in rat; assay type: ADME, organism-based; conditions: in vivo
[3] = Inhibition of L-type amino acid transporter expressed in CHO cells assessed as inhibition of [3H]leucine uptake; assay type: cell-based
[4] = Lipophilicity, log D at pH 7.4; assay type: physicochemical; conditions: buffer
[5] = Clearance in rat; assay type: ADME, organism-based; conditions: in vivo
[6] = test system: Rattus norvegicus; assay: Analgesic activity in rat chronic constriction injury weight model assessed as inhibition of pain effect at 3 to 10 mg/kg, po; assay type: functional, organism-based
Outline: (§1)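 Rat sciatic-nerve chronic constriction model: loose ligatures placed around the sciatic nerve produce hypersensitivity in one hind paw. Weight borne on each hind paw is measured, and the read-out is the difference between the ipsilateral (affected) and contralateral (unaffected) paw.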

[7] = Elimination half life in rat; assay type: ADME, organism-based; conditions: in vivo
[8] = test system: Rattus norvegicus; assay: Analgesic activity in intrathecally dosed rat chronic constriction injury weight model assessed as inhibition of pain effect; assay type: functional, organism-based; outline: as §1

Voltage-dependent calcium channel alpha2delta subunit, sequence (O77773 whole entry): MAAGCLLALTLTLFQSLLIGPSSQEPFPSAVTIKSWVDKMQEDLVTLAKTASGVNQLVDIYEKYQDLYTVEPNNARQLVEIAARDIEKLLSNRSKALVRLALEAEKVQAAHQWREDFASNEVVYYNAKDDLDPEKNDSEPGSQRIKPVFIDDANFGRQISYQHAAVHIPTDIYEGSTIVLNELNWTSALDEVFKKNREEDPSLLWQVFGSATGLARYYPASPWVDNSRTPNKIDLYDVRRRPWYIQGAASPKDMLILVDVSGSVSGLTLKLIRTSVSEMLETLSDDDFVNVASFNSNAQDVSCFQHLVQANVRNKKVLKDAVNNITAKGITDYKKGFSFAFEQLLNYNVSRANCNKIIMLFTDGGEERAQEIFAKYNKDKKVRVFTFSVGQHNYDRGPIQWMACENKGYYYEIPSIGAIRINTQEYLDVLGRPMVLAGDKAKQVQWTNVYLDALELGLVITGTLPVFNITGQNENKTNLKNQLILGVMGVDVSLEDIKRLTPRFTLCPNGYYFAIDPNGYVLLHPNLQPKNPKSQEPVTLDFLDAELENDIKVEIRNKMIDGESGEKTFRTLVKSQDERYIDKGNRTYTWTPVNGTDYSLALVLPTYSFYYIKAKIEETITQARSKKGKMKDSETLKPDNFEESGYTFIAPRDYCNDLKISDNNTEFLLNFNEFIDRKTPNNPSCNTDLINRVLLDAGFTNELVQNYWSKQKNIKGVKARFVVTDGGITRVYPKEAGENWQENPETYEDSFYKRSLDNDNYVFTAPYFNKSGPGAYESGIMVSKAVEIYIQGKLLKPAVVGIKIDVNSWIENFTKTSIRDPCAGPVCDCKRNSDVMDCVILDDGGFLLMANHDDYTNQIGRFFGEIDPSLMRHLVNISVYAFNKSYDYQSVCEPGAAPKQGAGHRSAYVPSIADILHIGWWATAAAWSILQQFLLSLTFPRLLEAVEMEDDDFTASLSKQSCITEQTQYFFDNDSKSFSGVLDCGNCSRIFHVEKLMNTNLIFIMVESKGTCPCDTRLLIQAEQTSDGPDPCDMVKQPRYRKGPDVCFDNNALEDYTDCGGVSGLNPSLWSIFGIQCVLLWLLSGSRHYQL

Structure (SMILES): NC[C@@]1(CC(=O)O)CC2CCCCC21 (mixture of isomers)
- IC50 [1]: 3.09 µM

Structure (SMILES): NC[C@]1(CC(=O)O)CC2CCCCC21 (mixture of isomers)
- IC50 [1]: 0.6 µM

Structure (SMILES): NC[C@@]1(CC(=O)O)C[C@H]2CCC[C@H]2C1
- IC50 [1]: > 10 µM

Structure (SMILES): NC[C@]1(CC(=O)O)C[C@H]2CCC[C@H]21
- bioavailability [2]: 100%
- IC50 [3]: > 10000 µM
- IC50 [1]: 0.046 µM
- logD [4]: -1
- clearance [5]: 4.5 mL/min/kg
- Activity [6]: Active
- half-life [7]: 2.3 h

Structure (SMILES): NC[C@@]1(CC(=O)O)CC2CCCC21 (mixture of isomers)
- IC50 [1]: 2.8 µM

Structure (SMILES): NCC1(CC(=O)O)CC2CCCCC2C1 (racemic)
- IC50 [1]: > 10 µM

Structure (SMILES): NC[C@]1(CC(=O)O)C[C@H]2CC[C@H]2C1
- bioavailability [2]: 84%
- IC50 [3]: 38 µM
- IC50 [1]: 0.038 µM
- logD [4]: -1
- clearance [5]: 4.3 mL/min/kg
- Activity [6]: Active
- half-life [7]: 2.4 h

Structure (SMILES): NC[C@@]1(CC(=O)O)C[C@H]2CCCC[C@H]2C1
- IC50 [1]: > 10 µM

Structure (SMILES): C[C@@H]1C[C@@](CN)(CC(=O)O)C[C@@H]1C
- IC50 [3]: 7 µM
- IC50 [1]: 0.107 µM

Structure (SMILES): NC[C@]1(CC(=O)O)CCC2CCCC21 (mixture of isomers)
- IC50 [1]: 7.18 µM

Structure (SMILES): NC[C@]1(CC(=O)O)CC2CCCC21 (mixture of isomers)
- IC50 [1]: 0.025 µM

Structure (SMILES): NC[C@@]1(CC(=O)O)C[C@@H]2CCC[C@@H]21
- IC50 [3]: 6930 µM
- IC50 [1]: 0.019 µM
- Activity [8]: Active

Structure (SMILES): NC[C@]1(CC(=O)O)C[C@H]2CCC[C@H]2C1
- IC50 [1]: 2.6 µM

Structure (SMILES): NC[C@]1(CC(=O)O)C[C@H]2CCCC[C@H]2C1
- IC50 [1]: 0.72 µM

Structure (SMILES): NCC1(CC(=O)O)CC2CCC2C1 (racemic)
- IC50 [1]: 2.9 µM

Structure (SMILES): NC[C@@]1(CC(=O)O)C[C@H]2CC[C@H]2C1
- IC50 [1]: 0.332 µM

Structure (SMILES): C[C@H]1CC(CN)(CC(=O)O)C[C@@H]1C (relative stereo) [ATAGABALIN]
- IC50 [3]: 10 µM
- IC50 [1]: 0.022 µM

Structure (SMILES): NCC1(CC(=O)O)CC2CCCC2C1 (racemic)
- IC50 [1]: > 10 µM
